Screening data deposited in PubChem by The Scripps Research Institute Molecular Screening Center.
Shown are actives, neighbours in structure and some others; about 0.99% of the full set was active somewhere.
RBBP9 inhibitor – inhibitors of human serine hydrolase RBBP9. recombinant RBBP9, FP-Rh probe fluorescence polarization. actives 0.2% (n = 220,000). O75884. inhibition, % at 7.94 µM;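 active = inhibition above the campaign mean of all tested compounds plus 3 SD, cut at about 14% in these data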;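 note: plate controls were DMSO wells with RBBP9 for no effect and wells lacking RBBP9 protein for full effect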
Target sequence (O75884 whole entry, looked up): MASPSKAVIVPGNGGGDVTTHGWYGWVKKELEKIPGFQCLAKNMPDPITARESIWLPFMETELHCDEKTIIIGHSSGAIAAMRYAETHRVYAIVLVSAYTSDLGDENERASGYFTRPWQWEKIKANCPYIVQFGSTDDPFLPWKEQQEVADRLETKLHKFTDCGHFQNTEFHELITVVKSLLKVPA
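Test system – recombinant human RBBP9 · Input – RBBP9 2.5 µM in dispensing solution, pre-mixing · Medium – Tris buffer pH 8.0, NaCl, Pluronic · Schedule – preincubation 30 min plus labeling 45 min at 25 °C · Measured by – fluorescence polarization · Measure – % inhibition · Controls – DMSO and no-protein wells · Replicates – one well per compound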
LYPLA1 counter – LYPLA1 (human) inhibition in PME1 counter-screen; O75608; recombinant LYPLA1, FP-Rh probe fluorescence polarization; inhibition, % at 5.9 µM; actives 0.16% (n = 320,000); AID 2174;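 active = inhibition above the mean of all tested compounds plus 3 SD, set per campaign, cut at about 14% in these data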;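 note: inhibitors block serine hydrolase probe labeling of LYPLA1 so polarization falls; 0% = enzyme with DMSO and 100% = wells lacking LYPLA1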
Target sequence (O75608 whole entry, looked up): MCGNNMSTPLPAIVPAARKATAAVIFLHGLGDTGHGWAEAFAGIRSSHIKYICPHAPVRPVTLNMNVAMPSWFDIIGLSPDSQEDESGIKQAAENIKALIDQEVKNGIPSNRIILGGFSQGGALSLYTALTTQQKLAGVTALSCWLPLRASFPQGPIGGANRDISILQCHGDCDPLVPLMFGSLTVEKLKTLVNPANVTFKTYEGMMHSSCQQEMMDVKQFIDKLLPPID
LYPLA2 counter – blocks human lysophospholipase 2, a PME1 counter-screen; inhibition, % at 5.9 µM; recombinant LYPLA2, FP-Rh probe fluorescence polarization; actives 0.38% (n = 320,000);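 active = inhibition above the screen-wide mean plus 3 SD, limit set per campaign, cut at about 26% in these data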;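 note: 0% = LYPLA2 with DMSO and 100% = wells lacking LYPLA2 enzyme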
Target sequence (O95372 whole entry, looked up): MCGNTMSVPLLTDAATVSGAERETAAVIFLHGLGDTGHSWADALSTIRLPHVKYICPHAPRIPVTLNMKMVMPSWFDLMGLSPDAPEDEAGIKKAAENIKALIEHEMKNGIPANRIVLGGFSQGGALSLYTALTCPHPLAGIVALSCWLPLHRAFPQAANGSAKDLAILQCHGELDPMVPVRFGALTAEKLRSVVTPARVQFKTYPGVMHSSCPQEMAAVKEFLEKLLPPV
Fam108B counter – Fam108B inhibition, counter-screen for RBBP9 inhibitors; recombinant Fam108B, FP-Rh probe fluorescence polarization; inhibition, % at 9.51 µM; actives 0.33% (n = 300,000);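 active = inhibition above the screen mean inhibition plus 3 SD, computed separately per campaign, cut at about 18% in these data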;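 note: inhibitors lower polarization as less probe binds the enzyme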
PME-1 inh – blocks human protein phosphatase methylesterase 1 | recombinant PME-1, FP-Rh probe fluorescence polarization | actives 0.53% (n = 320,000) | inhibition, % at 5.9 µM | Q9Y570;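 active = inhibition above the campaign mean of all compounds plus 3 SD, cut at about 26% in these data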;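 note: competitive labeling of PME-1 active site by serine hydrolase directed probe; 0% = PME-1 with DMSO and 100% = wells lacking PME-1 enzyme; inhibitors block probe labeling so polarization falls and inhibition rises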
LYPLA2 confirm – counter-screen for PME1 inhibitors: confirmation of human LYPLA2 inhibitors; shares compounds with LYPLA2 counter; recombinant LYPLA2, FP-Rh probe fluorescence polarization; inhibition, % at 5.9 µM; actives 72% (n = 1,100); AID 2232;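 active = mean inhibition across replicates above the hit cutoff set in the primary screen, cut at about 26% in these data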;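 note: blocked labeling of the enzyme by serine hydrolase FP-Rh probe lowers polarization; 0% = enzyme with DMSO and 100% = wells lacking LYPLA2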
LYPLA2 ABPP – LYPLA2 (human) inhibition, late stage results; shares compounds with LYPLA2 counter; rhLYPLA2 in mouse brain proteome, gel ABPP FP-Rh; inhibition, % at 20 µM; actives 30% (n = 150);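 active = inhibition of LYPLA2 enzyme probe labeling above about 50%, limit read from the data; inactive = inhibition below that limit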;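 note: loss of FP-Rh probe labeling of the LYPLA2 gel band measured as band density; 0% = DMSO only control band and 100% = blank gel background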
* hit, by the source's call; nt = no result shown.

SMILES	RBBP9 inhibitor	LYPLA1 counter	LYPLA2 counter	Fam108B counter	PME-1 inh	LYPLA2 confirm	others
Cc1cc(NC(=O)CSc2ncnc3c2cnn3-c2cccc(Cl)c2)no1	-2	0	4	2	0	nt
Cc1ncc([N+](=O)[O-])n1CC(=O)Nc1ccc(F)cc1	nt	-3	33*	1	-2	38*
O=C(Nc1ccc(N2CCN(C(=O)c3cccs3)CC2)cc1)c1ccccc1F	nt	5	27*	1	8	15
CCN(CC)CCN1C(=O)c2ccccc2NC1c1ccc(Br)cc1 (stereo not drawn)	-6	-1	28*	4	-6	-3
COc1ccc(/C=C2\SC(=O)N(CC(=O)Nc3cccc(C)c3)C2=O)cc1O	nt	-13	41*	-10	-17	38*
Cc1cc(C(=O)COc2cccnc2[N+](=O)[O-])c(C)n1-c1ccccc1F	-3	2	28*	0	3	25
O=C(COC(=O)[C@H](Cc1ccccc1)NC(=O)c1cccs1)NC1CC1	4	4	7	0	3	nt
CCc1c(C)nc2ncnn2c1N1CCN(S(=O)(=O)c2ccc(OC)cc2)CC1	-3	1	1	-3	0	nt
COc1ccc2[nH]c(=O)cc(C(=O)O)c2c1	5	-1	5	7	-3	nt
COc1cccc2cc(C(=O)C3=C(O)C(=O)N(CCN(C)C)C3c3ccc(Cl)cc3)oc12 (stereo not drawn)	-3	1	-2	0	4	nt
O=C(COc1cc2oc(=O)cc(-c3ccccc3)c2cc1Cl)NCC1CCC(C(=O)O)CC1 (stereo not drawn)	nt	-1	42*	-1	7	37*
O=C(c1ccco1)N1CCN(C(=S)Nc2ccc(F)c(Cl)c2)CC1	nt	2	66*	4	-1	68*	LYPLA2 ABPP=47
Cc1cc(C)cc(-n2ncc3c2CCCC3NC(=O)c2ccccc2N2CCOCC2)c1 (stereo not drawn)	nt	-4	-4	-1	-1	nt
Cc1ccccc1OCCCn1c(CO)nc2ccccc21	-7	0	2	1	3	nt
O=C(O)c1nn(CC(=O)N2CCN(c3ncc(C(F)(F)F)cc3Cl)CC2)c(=O)c2ccccc12	nt	3	26*	-4	-8	30*
Nc1ccc2c(c1)C(=O)c1ccccc1C2=O	nt	1	3	3	5	nt
COc1ccc2[nH]c(C(=O)N/N=C/c3ccccc3OC)cc2c1	nt	-5	-6	2	0	nt
O=[N+]([O-])c1ccc(Sc2cccc3cccnc23)cc1	2	1	28*	3	-1	26
Cc1nc2ccccc2nc1OCC(=O)Nc1ccc2ccccc2c1	-11	0	33*	3	-9	12
CCOC(=O)C1CCN(C(=O)c2ccc(CNS(=O)(=O)c3ccc(OC)cc3)cc2)CC1	6	-2	26*	8	2	25
Cc1cc(C)c2c(n1)SCC(=O)N2CC(=O)Nc1ccc(Br)c(C)c1	nt	-3	56*	-3	1	33*
COc1ccc(NC(=O)COC(=O)c2cc(Cl)ccc2O)cc1S(=O)(=O)N1CCCCC1	nt	-1	2	nt	7	nt
Cc1ccccc1Sc1ccc([N+](=O)[O-])cn1	nt	4	34*	0	-4	31*
Cc1ncc([N+](=O)[O-])n1CC(=O)Nc1ccc(Br)cc1	nt	3	46*	-1	5	38*
COc1ccccc1NC(=O)Cn1nnc2sc3c(c2c1=O)CC(C)(C)OC3	-1	2	22	0	4	nt
SMILES	RBBP9 inhibitor	LYPLA1 counter	LYPLA2 counter	Fam108B counter	PME-1 inh	LYPLA2 confirm	others
Cc1ccc(C2=Nc3ccccc3N(C(=O)c3ccccc3)C(C)C2)cc1 (stereo not drawn)	-3	2	4	-1	-2	nt
Cc1ccc(-c2ccc(=O)n(CC(=O)NCC3COCCO3)n2)cc1 (stereo not drawn)	nt	0	-2	-2	-4	nt
O=C(NNC(=O)c1cc(-c2ccncc2)nc2ccccc12)c1ccccc1O	nt	3	8	4	-6	nt
CC(/C=N\NC(=O)Cn1cncn1)=C/c1ccc(C(C)C)cc1	-6	2	0	0	1	nt
COc1ccc(Cl)cc1NC(=O)c1noc2c1CCCC2	0	-2	0	-3	0	nt
O=C(Nc1ccc(Cl)cc1)Nn1cnc2ccccc2c1=O	nt	-5	30*	0	-6	34*
COCCN(C(=O)C1CCC1)c1nnc(-c2cccnc2)s1	6	0	-2	1	-3	nt
O=C(N/N=C/c1ccccn1)c1cccc(S(=O)(=O)N2CCCC2)c1	-3	-3	1	10	5	nt
Cc1ccc(C)c(N2C(=O)c3ccc(C(=O)OCC(=O)c4c(N)n(C)c(=O)n(C)c4=O)cc3C2=O)c1	-1	-1	26*	-4	0	44*
COc1ccc(OCCOc2ccc(S(=O)(=O)N3CCCC3)cc2[N+](=O)[O-])cc1	nt	-2	30*	nt	7	30*
CN(Cc1nc(-c2ccccn2)no1)S(=O)(=O)c1ccc(Cl)cc1	-13	2	28*	0	0	26*
CC(=O)c1ccc(N2CCN(C(=O)C3CCN(S(=O)(=O)Cc4ccccc4)CC3)CC2)cc1	5	-1	36*	-2	0	33*
COc1ccc(N2CCN(C(=O)c3ccc(C(C)(C)C)cc3)CC2)cc1	-9	6	79*	-1	-2	87*	LYPLA2 ABPP=86*
CC1(C)CC(=O)C(C=NCCN2CCN(C(=O)c3ccccc3)CC2)=C(O)C1	-7	2	3	0	6	nt
CCOc1ccc(C(=O)N/N=C/c2ccc(-c3ccc(S(=O)(=O)Nc4ncccn4)cc3)o2)cc1	1	-8	-7	-3	-7	nt
O=C(Nc1ccc([N+](=O)[O-])cc1)c1ccc(Cn2cc([N+](=O)[O-])cn2)cc1	-5	-6	46*	-5	2	49*
c1ccc(C2Nc3cccc4cccc(c34)N2)cc1	nt	-4	0	13	3	nt
Fc1ccc(-n2cc(-c3ccccc3)c3c(NN4CCOCC4)ncnc32)cc1	1	1	3	1	-3	nt
O=S(=O)(Nc1cccc(S(=O)(=O)N2CCCC2)c1)c1cccc(Br)c1	nt	-3	-8	nt	6	nt
COCCCNC(=O)c1sc2ncn(CC(=O)Nc3ccc(C)c(Cl)c3)c(=O)c2c1C	-5	-11	42*	-3	-5	35*
O=C1CC(c2ccc(Cl)cc2)CC(O)=C1C=NCc1ccc(Cl)c(Cl)c1 (stereo not drawn)	-1	2	27*	5	-2	58*	LYPLA2 ABPP=37
CC(=O)c1ccc(N2CCN(C(=O)c3ccc4ccccc4n3)CC2)cc1	5	-1	1	2	-2	nt
COc1ccccc1C(CNC(=O)c1cccc(S(=O)(=O)Nc2ccc(C)cc2)c1)N1CCCC1 (stereo not drawn)	nt	0	2	0	2	nt
